Compounds with a hit are over-represented: about 3.9% of the library has one in this group of screens.
CHOP UPR activ: apoptotic UPR (CHOP) activation; CHO-CHOP luciferase reporter, luminescence; percent of tunicamycin response over DMSO baseline; activation, % at 10 µM; hit rate 0.34% among 330,000;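 active = at 10 µM dose, activation of 40% or more, normalized to positive control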;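 note: 100% = tunicamycin at 10 µg/mL and 0% = DMSO alone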
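Material: CHO-CHOP cells, stable luciferase reporter of PERK-eIF2a-CHOP signalling; quantity: 500 reporter cells seeded per well; buffer or medium: F12 medium containing 10% fetal bovine serum; compound: one dose, 10 µM in 0.5% DMSO; incubation: 6 h compound treatment, 37 °C; measured by: Steady-Glo luciferase luminescence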
Gli-Sufu block: antagonists of Gli-Sufu signaling. hit rate 0.74% among 340,000. AID 588413. Sufu-KO-LIGHT fibroblasts, Gli luciferase reporter luminescence. inhibition, % at 5 µM;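 active = inhibition above about 55%, limit read from the data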;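 note: 0% = DMSO-treated cells and 100% = wells with medium but no cells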
Jurkat NFkB inh: lowers PMA/ionomycin-induced NF-kB signal in Jurkat cells; PMA/ionomycin-induced NF-kB luciferase reporter, luminescence; inhibition, % at 4 µM; hit rate 0.53% among 330,000; AID 435003; in the data active = inhibition above about 50%
697 NFkB inh: inhibitors of the PMA/ionomycin-induced NF-kB reporter in 697 B cells; 697 B-cell NF-kB luciferase reporter, 16 h; inhibition, % at 4 µM; hit rate 0.33% among 330,000; AID 435022; in the data active = inhibition above about 35%
CHOP inh: CHOP inhibition in unfolded protein response; CHO-K1 CHOP-promoter luciferase, tunicamycin-induced, 15-18 h; inhibition, % at 10 µM; hit rate 3.8% among 220,000; AID 2732;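 active = compounds that reduced the stress-induced luciferase reporter signal by more than about 70% of percent inhibition, limit read from the data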;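 note: 0% = tunicamycin plus vehicle and 100% = wells without tunicamycin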
XBP1 UPR activ: activators of adaptive arm of unfolded protein response (XBP1). CHO-XBP1 luciferase reporter, IRE1-XBP1 UPR activation, luminescence; percent of tunicamycin response, DMSO as zero. activation, % at 20 µM. hit rate 0.33% among 330,000. AID 463104;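 active = versus positive control, 20 µM dose yields 30% or more activation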;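 note: 100% = tunicamycin at 10 µg/mL and 0% = DMSO only wells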
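Assay system: IRE1-XBP1 luciferase reporter CHO line. Input: 1000 cells/well. Buffer or medium: F12 with 10% serum. Doses: 20 µM, 1% DMSO. Times: overnight seeding at 37 °C, 6 h compound treatment at 37 °C. Technique: Steady-Glo luciferase glow luminescence, 10 min after reagent addition.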
Jurkat NFkB conf: inhibitors of the PMA/ionomycin-induced NF-kB reporter in Jurkat cells, retest; shares compounds with Jurkat NFkB inh; Jurkat NF-kB luciferase, 16 h; inhibition, % at 4 µM; hit rate 27% among 2,700; AID 435020;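 active = inhibition reaching about 45% at 4 µM in either replicate, limit read from the data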;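 note: plate controls were PMA/ionomycin stimulated DMSO wells for no effect and unstimulated DMSO wells for full effect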
* hit, by the source's call.

`CCN1CCCC1CNC(=O)CN(C)S(=O)(=O)c1ccc(Cl)cc1` (configuration not stated) gave CHOP UPR activ 1.3, Gli-Sufu block 12.8, Jurkat NFkB inh -14.1, 697 NFkB inh 5.3 and XBP1 UPR activ -6.2.
`Nc1c(C(=O)Nc2ccc3c(c2)OCCO3)nnn1Cc1ccc(Br)cc1` gave CHOP UPR activ 8.1, Gli-Sufu block -130.3, Jurkat NFkB inh -200.1, 697 NFkB inh -190.2, XBP1 UPR activ 9.3 and Jurkat NFkB conf -112.4.
`COc1ccc(N/C=C/C(=O)c2ccc(C)cc2)c([N+](=O)[O-])c1` gave CHOP UPR activ 7.8, Gli-Sufu block -82.6, Jurkat NFkB inh -179.3, 697 NFkB inh -190.9, XBP1 UPR activ -0.2 and Jurkat NFkB conf -84.3.
For Cc1cc(/C=C(\C#N)C(=O)Nc2ccccc2F)c(C)[nH]1 the results were CHOP UPR activ 4.8, Gli-Sufu block -134.3, Jurkat NFkB inh -190.8, 697 NFkB inh -128.2, CHOP inh -3.2, XBP1 UPR activ 0.5 and Jurkat NFkB conf -5.0.
`O=C(Nc1ccc(Cl)cc1Cl)c1ccc2c(c1)OCCO2` gave CHOP UPR activ -1.1, Gli-Sufu block -92.8, Jurkat NFkB inh -167.1, 697 NFkB inh -241.1, XBP1 UPR activ -4.2 and Jurkat NFkB conf -95.2.
Cc1cccc(OCC(=O)Nc2cc(NC(=O)COc3cccc(C)c3C)cc(C(=O)O)c2)c1C was read as CHOP UPR activ 1.1, Gli-Sufu block -7.5, Jurkat NFkB inh 11.7, 697 NFkB inh -3.1 and XBP1 UPR activ -4.9.
`COc1cccc(NC(=O)c2ccc3c(c2)CCCC3)c1` gave CHOP UPR activ 2.9, Gli-Sufu block -96.6, Jurkat NFkB inh -153.5, 697 NFkB inh -20.9, XBP1 UPR activ -1.3 and Jurkat NFkB conf -118.3.
O=[N+]([O-])c1ccccc1CCc1ccccc1[N+](=O)[O-] was read as Gli-Sufu block -5.1.
`Cc1ccc(/C=c2\sc3nc(-c4cccnc4)nn3c2=O)cc1` gave Gli-Sufu block 20.8 and CHOP inh 54.2.
For Cc1ccc(Cl)c(N/C=C/C(=O)c2ccccc2)c1 the results were CHOP UPR activ 3.6, Gli-Sufu block -86.1, Jurkat NFkB inh -181.0, 697 NFkB inh -229.0, XBP1 UPR activ 5.4 and Jurkat NFkB conf -79.9.
For Clc1ccc(-c2nnc(-c3ccccc3Cl)o2)cc1 the results were CHOP UPR activ -1.2, Gli-Sufu block -78.6, Jurkat NFkB inh -193.5, 697 NFkB inh -203.2, CHOP inh 49.0, XBP1 UPR activ -1.1 and Jurkat NFkB conf -128.7.
`O=C(NC1CCCCC1)c1ccc(-c2ccccc2[N+](=O)[O-])o1` gave CHOP UPR activ 7.5, Jurkat NFkB inh -152.4, 697 NFkB inh -174.8, XBP1 UPR activ 2.7 and Jurkat NFkB conf -105.3.
Screening COc1ccc(C(=O)N(C)Cc2cnn(Cc3ccccc3)c2)cc1S(=O)(=O)N1CCOCC1 returned CHOP UPR activ -1.0, Gli-Sufu block -14.3, Jurkat NFkB inh 54.2*, 697 NFkB inh -48.2, XBP1 UPR activ 0.5 and Jurkat NFkB conf 44.3.
O=C(NC1CCCC1)C(c1ccccc1F)N(C(=O)c1csnn1)c1ccccc1 (configuration not stated) was read as CHOP UPR activ 0.2, Gli-Sufu block 3.4, Jurkat NFkB inh -5.5, 697 NFkB inh 21.5 and XBP1 UPR activ 1.9.
COc1ccc(C(=O)Nc2ccc(-c3ccc(C)o3)cc2)cc1S(=O)(=O)N1CCOCC1 was read as CHOP UPR activ 6.9, Gli-Sufu block 11.8, Jurkat NFkB inh 58.6*, 697 NFkB inh 15.0, CHOP inh 38.7, XBP1 UPR activ 5.1 and Jurkat NFkB conf 12.1.
For CCOC(=O)c1c(C)[nH]c(N=Nc2ccccc2)c1C the results were CHOP UPR activ 4.6, Gli-Sufu block 12.5, Jurkat NFkB inh -97.2, 697 NFkB inh -80.1, CHOP inh -33.5 and XBP1 UPR activ 29.2.
Cc1ccc(S(=O)(=O)N2CCC(NC(=O)c3cccnc3)CC2)cc1Cl was read as CHOP UPR activ 0.4, Gli-Sufu block 21.5, Jurkat NFkB inh 8.7, 697 NFkB inh 8.0 and XBP1 UPR activ -4.3.
`O=C(COc1cc2oc(=O)cc(-c3ccccc3)c2cc1Cl)NC(Cc1c[nH]c2ccc(O)cc12)C(=O)O` (configuration not stated) gave CHOP UPR activ -0.9, Gli-Sufu block -12.6, Jurkat NFkB inh 6.0, 697 NFkB inh -2.4 and XBP1 UPR activ -4.7.
Screening O=C(Nc1cccc(C(=O)Nc2cccc(Br)c2)c1)c1ccccc1 returned CHOP UPR activ 2.2, Gli-Sufu block 2.6, Jurkat NFkB inh -26.8, 697 NFkB inh -37.9 and XBP1 UPR activ 0.2.
Screening COc1ccc(C(=O)Nc2cccc(C(=O)N/N=C/c3ccc(OC)cc3OC)c2)cc1 returned CHOP UPR activ -4.2, Gli-Sufu block -4.0, Jurkat NFkB inh 56.6*, 697 NFkB inh -14.3, XBP1 UPR activ -13.9 and Jurkat NFkB conf 1.9.
For Cc1cccc(OCC(=O)Nc2cc(C)ccc2O)c1 the results were CHOP UPR activ -1.7, Gli-Sufu block 20.9, Jurkat NFkB inh 71.7*, 697 NFkB inh 29.4, XBP1 UPR activ -3.4 and Jurkat NFkB conf 55.0*.
For O=C(Nc1ccc(Cl)cn1)c1ccc2c(Cl)c3c(nc2c1)CCC3 the results were CHOP UPR activ 7.3, Jurkat NFkB inh -157.3, 697 NFkB inh -168.3, CHOP inh 66.0, XBP1 UPR activ 9.3 and Jurkat NFkB conf -93.0.
`COc1ccc(C2=NN(c3nc(-c4ccc(CNC(C)=O)cc4)cs3)C(c3ccco3)C2)cc1` (configuration not stated) gave CHOP UPR activ 5.8, Gli-Sufu block -0.3, Jurkat NFkB inh -12.0, 697 NFkB inh -10.1 and XBP1 UPR activ 10.2.
Cc1cnc(=O)[nH]c1SCc1cccc(C(F)(F)F)c1 was read as CHOP UPR activ -1.9, Gli-Sufu block -3.9, Jurkat NFkB inh 3.8, 697 NFkB inh 4.7 and XBP1 UPR activ -5.0.
Screening CCCCS(=O)(=O)Nc1ccc(N2CCOCC2)c(S(=O)(=O)N2CCOCC2)c1 returned CHOP UPR activ 1.9, Gli-Sufu block 2.4, Jurkat NFkB inh 11.9, 697 NFkB inh 18.8 and XBP1 UPR activ -2.8.
Cn1c(N)c(C(=O)Nc2ccc3ccccc3c2)sc1=S was read as CHOP UPR activ 3.0, Gli-Sufu block -73.2, Jurkat NFkB inh -163.5, 697 NFkB inh -111.8, CHOP inh -21.2, XBP1 UPR activ 0.8 and Jurkat NFkB conf -26.1.
For CN(C)NC(=S)NC1(C)CCS(=O)(=O)C1 (configuration not stated) the results were CHOP UPR activ -0.5, Gli-Sufu block 1.3, Jurkat NFkB inh 1.1, 697 NFkB inh 16.2, CHOP inh 12.5 and XBP1 UPR activ -3.5.
COc1ccc2[nH]c(=O)cc(C(=O)O)c2c1 was read as CHOP UPR activ 0.1, Gli-Sufu block -1.2, Jurkat NFkB inh 3.4, 697 NFkB inh 0.3, CHOP inh -4.1 and XBP1 UPR activ 1.4.

Source: PubChem BioAssay (several laboratories)
